Results from different studies.
Protocols differ between the studies behind these lines.
Target: Homeodomain-interacting protein kinase 3 (HIPK3, Homo sapiens, UniProt Q9H422)
Read-out: enzyme activity
Mode: inhibitor

SMILES	method	tested at	remaining activity
FC(F)c1nc2ccccc2n1-c1nc(N2CCOCC2)nc(N2CCOCC2)n1		10 µM	98%
COc1cc(Nc2cnc(C#N)c(O[C@H](C)CN(C)C)n2)ncc1-c1cnn(C)c1	radiometric	1 µM	96%
O=C(O)c1ccc2c(c1)nc(NCCc1ccccc1)c1ccncc12	radiometric	1 µM	8%
Oc1cccc(-c2nc(N3CCOCC3)c3oc4ncccc4c3n2)c1		10 µM	82%
O=C(O)c1ccc2c(c1)nc(NCCc1cccc(Cl)c1)c1ncncc12	radiometric	1 µM	38%
Cc1cnc(NC2CCOCC2)nc1-n1cnc(C(=O)NC(CN)c2cc(F)cc(Cl)c2)c1 (stereo not shown)	radiometric	1 µM	94%
COc1cc(Cl)c(C(=O)N[C@@H](CN[C@H]2CC[C@@H](N)CC2)Cc2ccc(C#N)cc2)cc1-c1ccc(CN[C@H](C)c2ccc(C)cc2)o1		1 µM	96%
CC(C)(C)c1nc(-c2cccc(NS(=O)(=O)c3c(F)cccc3F)c2F)c(-c2ccnc(N)n2)s1	radiometric	1 µM	99%
Cc1sc(C(=O)NC2COC2)cc1-n1cc(NC(=O)Nc2c(F)cccc2Cl)cn1		10 µM	88.5%
O=C(O)c1ccc2c(c1)nc(Nc1ccc(F)c(Cl)c1)c1ccncc12	radiometric	1 µM	5%
CCN(CC)c1ccc(C2=NNC(=O)CC2C)cc1[N+](=O)[O-] (stereo not shown)		10 µM	40%
O=C(O)c1ccc2c(c1)nc(Nc1ccc3ccccc3c1)c1ccncc12	radiometric	1 µM	7%
CC(C)(O)[C@H]1CC[C@H](Nc2ccc3ncc(-c4cccc(C(F)(F)F)c4)n3n2)CC1		1 µM	78.4%
O=C(Nc1cnn(-c2csc(C(=O)NC3COC3)c2)c1)Nc1ccccc1Cl		5 µM	97.6%
O=C(O)c1ccc2c(c1)nc(Nc1ccc(F)c(Cl)c1)c1ncncc12	radiometric	1 µM	12%
Cc1ccc(C(=O)Nc2ccc(CN3CCN(C)CC3)c(C(F)(F)F)c2)cc1C#Cc1cnc2cccnn12		23.5 nM	93%
CC(C)(C)c1nc2c(s1)c1nc(N)ncc1c1ccc(NS(=O)(=O)c3c(F)cccc3F)c(F)c12	radiometric	1 µM	96%
O=C(O)c1ccc2c(c1)nc(NCc1ccccc1)c1ncncc12	radiometric	1 µM	52%
CCCOc1ccc(OC)c(F)c1C(=O)c1ccc(C(=O)N[C@@H]2CNC[C@H]2NC(=O)c2ccc3[nH]ncc3c2)cc1		10 µM	97%
